Data taken from ChEMBL document CHEMBL1138056, “Potent benzimidazole sulfonamide protein tyrosine phosphatase 1B inhibitors containing the heterocyclic (S)-isothiazolidinone phosphotyrosine mimetic” (J Med Chem, 2006).

Columns and labels:
[1] = target: T1, Tyrosine-protein phosphatase non-receptor type 1 (Homo sapiens, UniProt P18031); assay: Inhibition of PTP1B by pNPP assay
T1 sequence (P18031 whole entry): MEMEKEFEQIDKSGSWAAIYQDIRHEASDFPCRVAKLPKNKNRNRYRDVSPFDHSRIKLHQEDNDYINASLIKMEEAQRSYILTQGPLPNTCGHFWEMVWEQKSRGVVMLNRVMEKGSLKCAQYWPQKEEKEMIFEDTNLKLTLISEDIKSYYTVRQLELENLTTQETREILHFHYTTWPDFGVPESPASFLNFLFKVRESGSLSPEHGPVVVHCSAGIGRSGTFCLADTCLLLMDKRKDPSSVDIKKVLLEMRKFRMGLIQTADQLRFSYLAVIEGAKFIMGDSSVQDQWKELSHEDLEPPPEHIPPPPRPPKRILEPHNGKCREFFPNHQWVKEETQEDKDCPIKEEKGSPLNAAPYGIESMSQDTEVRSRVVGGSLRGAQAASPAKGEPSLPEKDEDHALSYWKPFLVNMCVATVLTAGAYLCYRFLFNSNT

[2] = target: T2, Tyrosine-protein phosphatase non-receptor type 1 (Homo sapiens) (UniProt P18031); assay: Increase in phosphorylation level of human insulin receptor transfected in HEK293 cells at 80 uM; assay type: functional, cell-based
T2 sequence (whole entry): T1 sequence (P18031 whole entry)
Procedure, shortened: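 HEK293-MSR cells cotransfected with full-length human PTP1B and insulin receptor plasmids, attached 24 h, then treated 16 h in serum-free DMEM (0.4% DMSO final). Lysed on ice; IR phosphorylated at Y1162/Y1163 measured by ELISA and normalized to total protein (BCA). Expressed as fold shift; averages of triplicates from the same day.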

[3] = Permeability across Caco-2 cell membrane; assay type: ADME, cell-based; conditions: human, read-out: permeability

| SMILES | IC50 [1] [nM] | Activity [2] | Papp [3] [×10⁻⁶ cm/s] |
| --- | --- | --- | --- |
| O=C1CC(c2ccc(CC(NS(=O)(=O)c3ccc(F)c(F)c3)c3nc4ccccc4[nH]3)cc2)S(=O)(=O)N1 (stereo not given) | 110 |  |  |
| CC(=O)N[C@@H](Cc1ccccc1)C(=O)N[C@@H](Cc1ccc([C@@H]2CC(=O)NS2(=O)=O)cc1)C(N)=O | 240 |  |  |
| O=C1CC(c2ccc(CC(NS(=O)(=O)c3cccc(F)c3)c3nc4ccccc4[nH]3)cc2)S(=O)(=O)N1 (stereo not given) | 43 |  |  |
| O=C1CC(c2ccc(CC(NS(=O)(=O)c3cc(F)cc(F)c3)c3nc4ccccc4[nH]3)cc2)S(=O)(=O)N1 (stereo not given) | 72 |  |  |
| N#Cc1ccccc1S(=O)(=O)NC(Cc1ccc(C2CC(=O)NS2(=O)=O)cc1)c1nc2ccccc2[nH]1 (stereo not given) | 45 |  |  |
| O=C1C[C@@H](c2ccc(C[C@H](NS(=O)(=O)c3ccccc3)c3nc4ccccc4[nH]3)cc2)S(=O)(=O)[N-]1.[Na+] | 32 | 1 | 0.4 |
| O=C1CC(c2ccc(CC(NS(=O)(=O)c3ccc(-c4ccccc4)cc3)c3nc4cc(Cl)ccc4[nH]3)cc2)S(=O)(=O)N1 (stereo not given) | 140 |  |  |
| O=C1CC(c2ccc(CC(NS(=O)(=O)c3ccc(C(F)(F)F)cc3)c3nc4ccccc4[nH]3)cc2)S(=O)(=O)N1 (stereo not given) | 51 |  |  |
| O=C1CC(c2ccc(CC(NS(=O)(=O)c3ccc(-c4ccccc4)cc3)c3nc4c(O)cccc4[nH]3)cc2)S(=O)(=O)N1 (stereo not given) | 240 |  |  |
| Cc1ccc(S(=O)(=O)NC(Cc2ccc(C3CC(=O)NS3(=O)=O)cc2)c2nc3ccccc3[nH]2)cc1 (stereo not given) | 80 |  |  |
| O=C1CC(c2ccc(CC(NS(=O)(=O)c3ccccc3Cl)c3nc4ccccc4[nH]3)cc2)S(=O)(=O)N1 (stereo not given) | 160 |  |  |
| O=C1CC(c2ccc(C[C@H](NS(=O)(=O)c3ccccc3)c3nc4ccccc4[nH]3)cc2F)S(=O)(=O)[N-]1.[Na+] (stereo not given in full) | 18 | 1.6 | 0.2 |
| Cc1cc(C[C@H](NS(=O)(=O)c2ccccc2)c2nc3ccccc3[nH]2)ccc1[C@H]1CC(=O)NS1(=O)=O |  | 1 |  |
| O=C1CC(c2ccc(CC(NS(=O)(=O)c3cc(F)ccc3F)c3nc4ccccc4[nH]3)cc2)S(=O)(=O)N1 (stereo not given) | 140 |  |  |
| O=C1CC(c2ccc(CC(NS(=O)(=O)c3ccccc3Br)c3nc4ccccc4[nH]3)cc2)S(=O)(=O)N1 (stereo not given) | 170 |  |  |
| O=C1CC(c2ccc(CC(NS(=O)(=O)c3ccc(F)cc3)c3nc4ccccc4[nH]3)cc2)S(=O)(=O)N1 (stereo not given) | 80 |  |  |
| N#Cc1ccc2nc(C(Cc3ccc(C4CC(=O)NS4(=O)=O)cc3)NS(=O)(=O)c3ccc(-c4ccccc4)cc3)[nH]c2c1 (stereo not given) | 53 |  |  |
| Cc1cccc2[nH]c(C(Cc3ccc(C4CC(=O)NS4(=O)=O)cc3)NS(=O)(=O)c3ccc(-c4ccccc4)cc3)nc12 (stereo not given) | 190 |  |  |
| CC(C)(C)c1cccc2[nH]c(C(Cc3ccc(C4CC(=O)NS4(=O)=O)cc3)NS(=O)(=O)c3ccc(-c4ccccc4)cc3)nc12 (stereo not given) | 460 |  |  |

| SMILES | IC50 [1] [nM] | Activity [2] | Papp [3] [×10⁻⁶ cm/s] |
| --- | --- | --- | --- |
| O=C1C[C@@H](c2ccc(C[C@H](NS(=O)(=O)c3cccc(F)c3)c3nc4ccccc4[nH]3)cc2F)S(=O)(=O)[N-]1.[Na+] | 15 | 1.1 | < 0.1 |
| O=C1CC(c2ccc(CC(NS(=O)(=O)c3ccccc3F)c3nc4ccccc4[nH]3)cc2)S(=O)(=O)N1 (stereo not given) | 120 |  |  |
| CS(=O)(=O)N[C@@H](Cc1ccc([C@@H]2CC(=O)NS2(=O)=O)cc1)c1nc2ccccc2[nH]1 | 590 |  |  |
| O=C1CC(c2ccc(CC(NS(=O)(=O)c3cc(Cl)ccc3Cl)c3nc4ccccc4[nH]3)cc2)S(=O)(=O)N1 (stereo not given) | 160 |  |  |
| O=C1CC(c2ccc(CC(NS(=O)(=O)c3ccc(Cl)c(Cl)c3)c3nc4ccccc4[nH]3)cc2)S(=O)(=O)N1 (stereo not given) | 79 |  |  |
| COC(=O)c1ccc2[nH]c(C(Cc3ccc(C4CC(=O)NS4(=O)=O)cc3)NS(=O)(=O)c3ccc(-c4ccccc4)cc3)nc2c1 (stereo not given) | 150 |  |  |
| O=C1CC(c2ccc(CC(NS(=O)(=O)c3cccc(C(F)(F)F)c3)c3nc4ccccc4[nH]3)cc2)S(=O)(=O)N1 (stereo not given) | 67 |  |  |
| CC(=O)N[C@@H](Cc1ccc([C@@H]2CC(=O)NS2(=O)=O)cc1)c1nc2ccccc2[nH]1 | 940 |  |  |
| COc1ccc(S(=O)(=O)NC(Cc2ccc(C3CC(=O)NS3(=O)=O)cc2)c2nc3ccccc3[nH]2)cc1 (stereo not given) | 94 |  |  |
| O=C1CC(c2ccc(CC(NS(=O)(=O)c3cccc(Cl)c3Cl)c3nc4ccccc4[nH]3)cc2)S(=O)(=O)N1 (stereo not given) | 240 |  |  |
| O=C1CC(c2ccc(CC(NS(=O)(=O)c3ccc(-c4ccccc4)cc3)c3nc4cc(C(F)(F)F)ccc4[nH]3)cc2)S(=O)(=O)N1 (stereo not given) | 160 |  |  |
| Cc1cc(C[C@H](NS(=O)(=O)c2ccccc2)c2nc3ccccc3[nH]2)ccc1[C@@H]1CC(=O)[N-]S1(=O)=O.[Na+] |  | 2.8 | 0.4 |
| O=C1CC(c2ccc(C[C@H](NS(=O)(=O)c3cccc(C(F)(F)F)c3)c3nc4cc(Cl)ccc4[nH]3)cc2F)S(=O)(=O)[N-]1.[Na+] (stereo not given in full) | 10 | 2.3 | 0.3 |
| O=C1CC(c2ccc(CC(NS(=O)(=O)c3c(Cl)cccc3Cl)c3nc4ccccc4[nH]3)cc2)S(=O)(=O)N1 (stereo not given) | 460 |  |  |
| O=C1CC(c2ccc(CC(NS(=O)(=O)c3ccccc3C(F)(F)F)c3nc4ccccc4[nH]3)cc2)S(=O)(=O)N1 (stereo not given) | 130 |  |  |
| O=C1CC(c2ccc(CC(NS(=O)(=O)c3ccc(-c4ccccc4)cc3)c3nc4ccccc4[nH]3)cc2)S(=O)(=O)N1 (stereo not given) | 80 |  |  |
| Cc1cc(C[C@H](NS(=O)(=O)c2ccc(Br)c(C(F)(F)F)c2)c2nc3ccccc3[nH]2)ccc1[C@@H]1CC(=O)[N-]S1(=O)=O.[Na+] | 16 | 2 | < 0.1 |
| COc1cccc(S(=O)(=O)NC(Cc2ccc(C3CC(=O)NS3(=O)=O)cc2)c2nc3ccccc3[nH]2)c1 (stereo not given) | 48 |  |  |
| O=C(CCc1ccccc1)N[C@@H](Cc1ccc([C@@H]2CC(=O)NS2(=O)=O)cc1)c1nc2ccccc2[nH]1 | 600 |  |  |

| SMILES | IC50 [1] [nM] | Activity [2] | Papp [3] [×10⁻⁶ cm/s] |
| --- | --- | --- | --- |
| O=C1CC(c2ccc(CC(NS(=O)(=O)c3ccc(Cl)cc3)c3nc4ccccc4[nH]3)cc2)S(=O)(=O)N1 (stereo not given) | 110 |  |  |
| Cc1ccccc1S(=O)(=O)NC(Cc1ccc(C2CC(=O)NS2(=O)=O)cc1)c1nc2ccccc2[nH]1 (stereo not given) | 300 |  |  |
| Cc1cc(C[C@H](NS(=O)(=O)c2cccc(Cl)c2)c2nc3ccccc3[nH]2)ccc1[C@@H]1CC(=O)[N-]S1(=O)=O.[Na+] | 76 | 1.9 | 0.2 |
| COc1ccc2[nH]c(C(Cc3ccc(C4CC(=O)NS4(=O)=O)cc3)NS(=O)(=O)c3ccc(-c4ccccc4)cc3)nc2c1 (stereo not given) | 130 |  |  |
| O=C1C[C@@H](c2ccc(C[C@H](NS(=O)(=O)c3ccccc3)c3nc4ccccc4[nH]3)cc2Cl)S(=O)(=O)[N-]1.[Na+] | 50 | 1 | < 0.1 |
| Cc1cc(C[C@H](NS(=O)(=O)c2ccccc2C#N)c2nc3ccccc3[nH]2)ccc1[C@@H]1CC(=O)[N-]S1(=O)=O.[Na+] | 18 | 1.4 | < 0.1 |
| O=C1CC(c2ccc(C[C@H](NS(=O)(=O)c3ccccc3)c3nc4ccccc4[nH]3)cc2Br)S(=O)(=O)[N-]1.[Na+] (stereo not given in full) | 340 | 0.7 | < 0.1 |
| O=C1CC(c2ccc(CC(NS(=O)(=O)c3ccc(F)cc3F)c3nc4ccccc4[nH]3)cc2)S(=O)(=O)N1 (stereo not given) | 110 |  |  |
| O=C1CC(c2ccc(CC(NS(=O)(=O)c3cccc(Cl)c3)c3nc4ccccc4[nH]3)cc2)S(=O)(=O)N1 (stereo not given) | 60 |  |  |
| O=C1CC(c2ccc(CC(NS(=O)(=O)c3cccc(Br)c3)c3nc4ccccc4[nH]3)cc2)S(=O)(=O)N1 (stereo not given) | 77 |  |  |
| O=C1CC(c2ccc(CC(NS(=O)(=O)c3ccc(-c4ccccc4)cc3)c3nc4cc(F)ccc4[nH]3)cc2)S(=O)(=O)N1 (stereo not given) | 120 |  |  |
| N#Cc1ccc(S(=O)(=O)NC(Cc2ccc(C3CC(=O)NS3(=O)=O)cc2)c2nc3ccccc3[nH]2)cc1 (stereo not given) | 63 |  |  |
| Cc1cccc(S(=O)(=O)NC(Cc2ccc(C3CC(=O)NS3(=O)=O)cc2)c2nc3ccccc3[nH]2)c1 (stereo not given) | 85 |  |  |
| O=C1CC(c2ccc(CC(NS(=O)(=O)c3cc(Cl)cc(Cl)c3)c3nc4ccccc4[nH]3)cc2)S(=O)(=O)N1 (stereo not given) | 51 |  |  |
| O=C1CC(c2ccc(CC(NS(=O)(=O)c3ccc(Br)cc3)c3nc4ccccc4[nH]3)cc2)S(=O)(=O)N1 (stereo not given) | 110 |  |  |
| O=C1CC(c2ccc(CC(NS(=O)(=O)c3c(F)cccc3F)c3nc4ccccc4[nH]3)cc2)S(=O)(=O)N1 (stereo not given) | 160 |  |  |
| Cc1ccc2[nH]c(C(Cc3ccc(C4CC(=O)NS4(=O)=O)cc3)NS(=O)(=O)c3ccc(-c4ccccc4)cc3)nc2c1 (stereo not given) | 140 |  |  |
| O=C1CC(c2ccc(CC(NS(=O)(=O)c3ccc(Cl)cc3Cl)c3nc4ccccc4[nH]3)cc2)S(=O)(=O)N1 (stereo not given) | 280 |  |  |
